Results published in paper PMC6034632 (Science translational medicine, 2017).
*1 amine or outer side, *2 acyl side, *3 side chain or, on linkers, in order; H or OH if unused. Where a SMILES comes first, the peptide text is derived from it. Bridges are numbered along the chain shown (N, C = ends). [ ]: non-standard residue; d: D form. The star is where a group is joined. Leu(3R-OH,Nα-propionyl) = CCC(=O)N[C@H](C(=O)*)[C@H](O)C(C)C; X1 = CC(C)[C@@H](O[*:3])[C@H](N[*:1])C(=O)[*:2]; NMeT = CN[C@H](C(=O)O)[C@@H](C)O; dPhLac = O=C(O)[C@H](O)Cc1ccccc1; NMeA = CN[C@@H](C)C(=O)O; NMeDha = C=C(NC)C(=O)O

Assays:
[1] = tested on: cytosolic cAMP (NK1R, HEK293 cells); assay: FRET biosensor CytoEpac2, SP-induced cytosolic cAMP; assay type: cell-based, human; conditions: SP 1 nM
Summary of the method: (§1)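 HEK293 cells expressed NK1R plus a genetically encoded FRET biosensor targeted to the cytosol, nucleus or plasma membrane (ERK, PKC or cAMP sensors). Ratiometric imaging followed time courses after SP, with the maximal signal set by a positive control. Responses were integrated as area under the curve.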

[2] = tested on: NK1R-positive neurons in lamina I of the dorsal horn; assay: Cell-attached patch clamp recordings of SP-induced firing in spinal cord slices; assay type: cell-based, rat; conditions: for reduction of number of SP-stimulated action potentials: compared to controls; for inhibition of SP-induced firing time of lamina I neurons: slices preincubated with inhibitor, versus vehicle control
Summary of the method: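 Cell-attached patch clamp recordings were made from second-order lamina I neurons in rat spinal cord slices. SP was applied at 1 μM for 2 min, then washed out. Slices were exposed to test compound for 60 min, washed, and challenged with SP 60 min later. Firing rate was taken as events per 2 min normalized to the 2-min rate, and duration as time to the last action potential. Six to 7 neurons per group.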

PKCα = conditions: cited from earlier work
[3] = tested on: NK1R endocytosis in HEK293 cells; assay: BRET assay of SP-induced NK1R endocytosis; assay type: cell-based, human; conditions: SP 1 or 10 nM
Summary of the method: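 NK1R C-terminally fused to RLUC8 was co-expressed in HEK293 cells with Venus-tagged KRAS (plasma membrane marker) or RAB5A (early endosome marker). Receptor proximity to each compartment was tracked as SP-induced BRET over time. Observations were in triplicate, n ≥ 3 experiments.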

[4] = tested on: nuclear ERK activity (NK1R, HEK293 cells); assay: FRET biosensor NucEKAR, SP-induced nuclear ERK activity; assay type: cell-based, human; conditions: for SP stimulation of nuclear ERK: SP 1 nM, HEK293, NucEKAR
Summary of the method: as §1

[5] = tested on: cytosolic PKC activity (NK1R, HEK293 cells); assay: FRET biosensor CytoCKAR, SP-induced cytosolic PKC activity; assay type: cell-based, human; conditions: SP 1 nM
Summary of the method: as §1

[6] = Degradation by membranes prepared from spinal cord; assay type: in vitro ADME, mouse
[7] = tested on: CFA-induced mechanical hyperalgesia; assay: CFA-induced mechanical hyperalgesia, von Frey; assay type: in vivo, mouse; conditions: mice, intrathecal 36 hours after intraplantar CFA
Summary of the method: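 Mice received intraplantar CFA; 36 hours later test compound was given intrathecally. Mechanical hyperalgesia was read as von Frey filament withdrawal responses of the CFA-injected paw over the following hours. Groups were compared to control by ANOVA with Dunnett's test.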

[8] = tested on: capsaicin-induced mechanical allodynia; assay type: in vivo, mouse; conditions: mice, intrathecal injection 3 hours before intraplantar capsaicin
NK1R (HEK-NK1R cells) = NK1R (HEK-NK1R cells) (Homo sapiens, UniProt P25103); assay: SP-stimulated Ca2+ signaling; assay type: cell-based; conditions: 10 nM antagonist
[9] = tested on: NK1R-IR in lamina I neurons; assay: NK1R endocytosis in spinal neurons in vivo after intraplantar capsaicin; conditions: rat, intraplantar capsaicin alone (vehicle-treated control 80.7 ± 1.6), 10 min
HEK-NK1R cells = assay: Endocytosis of fluorescent Alexa Fluor 568–SP; assay type: cell-based, human
[10] = tested on: cytosolic ERK activity (NK1R, HEK293 cells); assay: FRET biosensor CytoEKAR, SP-induced cytosolic ERK activity; assay type: cell-based, human; conditions: SP 1 nM
Summary of the method: as §1

[11] = tested on: plasma membrane cAMP (NK1R, HEK293 cells); assay: FRET biosensor pmEpac2, SP-induced plasma membrane cAMP; assay type: cell-based, human; conditions: SP 1 nM
Summary of the method: as §1

[12] = tested on: plasma membrane PKC activity (NK1R, HEK293 cells); assay: FRET biosensor pmCKAR, plasma membrane PKC activity; assay type: cell-based, human; conditions: SP 1 nM
Summary of the method: as §1

[13] = tested on: SP and CGRP release from dorsal spinal cord; assay: Capsaicin-stimulated neuropeptide release from segments of dorsal spinal cord; conditions: segments of mouse dorsal spinal cord, n = 6 experiments
[14] = tested on: pERK in lamina I/II dorsal horn neurons; assay: Capsaicin-stimulated ERK phosphorylation in dorsal horn neurons in vivo; conditions: rat, intrathecal inhibitor, intraplantar capsaicin
[15] = tested on: contralateral paw withdrawal; conditions: mouse, in vivo
[16] = tested on: formalin nocifensive response; assay: Nocifensive behavior after intraplantar formalin; assay type: in vivo, mouse; conditions: mice, intrathecal endocytosis inhibitors
motor behavior = conditions: mouse, in vivo
[17] = tested on: NK1R-IR endocytosis in spinal neurons; assay: SP-induced NK1R-IR endocytosis in spinal cord slices; assay type: cell-based; conditions: rat spinal cord slices, SP 1 μM 5 min
lamina I/IIo neurons = assay: EPSC induced by primary afferent stimulation; assay type: cell-based; conditions: n = 11 neurons
[18] = tested on: capsaicin-evoked mechanical allodynia; assay: Capsaicin-evoked mechanical allodynia in rat; assay type: in vivo; conditions: intrathecal
[19] = tested on: HEK293 / HEK-NK1R-GFP cells; assay: Uptake and trafficking of tripartite probes; assay type: cell-based, human; conditions: effect of dynamin inhibitor
Summary of the method: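 HEK293 or HEK-NK1R–GFP cells were incubated with Cy5-labelled cholestanol-conjugated probes, either continuously for 4 hours or as a 30 or 60 min pulse, washed and recovered 4 hours. NK1R-GFP cells received SP to drive receptor endocytosis. Localization to plasma membrane and RAB5A-RFP– or NK1R-GFP–positive endosomes was imaged, with or without dynamin inhibitor.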

[20] = rat spinal cord slices, SP 1 μM 2 min

NK1R (HEK-NK1R cells), sequence (P25103 whole entry, species assumed): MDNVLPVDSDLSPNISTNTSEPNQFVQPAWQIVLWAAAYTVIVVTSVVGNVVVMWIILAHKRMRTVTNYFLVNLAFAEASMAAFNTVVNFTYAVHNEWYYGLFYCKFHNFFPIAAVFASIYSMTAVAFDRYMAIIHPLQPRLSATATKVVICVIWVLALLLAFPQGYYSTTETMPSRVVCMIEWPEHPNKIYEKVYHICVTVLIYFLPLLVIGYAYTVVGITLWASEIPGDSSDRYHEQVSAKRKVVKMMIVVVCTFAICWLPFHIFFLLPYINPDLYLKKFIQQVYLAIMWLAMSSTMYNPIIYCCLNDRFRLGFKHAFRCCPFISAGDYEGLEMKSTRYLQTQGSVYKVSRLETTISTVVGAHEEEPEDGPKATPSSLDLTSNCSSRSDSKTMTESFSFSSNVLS

CN(C)CCCn1cc(C2=C(c3c[nH]c4ccccc34)C(=O)NC2=O)c2ccccc21 [GF109203X]
SP stimulation of cytosolic cAMP [1]: prevented SP generation of cytosolic cAMP | reduction of number of SP-stimulated action potentials [2]: 61 ± 15% | inhibition of SP-induced firing time of lamina I neurons [2]: 56.8 ± 8.2% | inhibiting PKCα (PKCα): 4 % control

C=C1C(=O)N[C@@H](C)C(=O)N(C)[C@@H](C)C(=O)N[C@@H]([C@H](OC(=O)[C@@H](NC(=O)CC)[C@H](O)C(C)C)C(C)C)C(=O)N(C)[C@@H]([C@@H](C)OC)C(=O)O[C@H](C(C)C)[C@H](NC(C)=O)C(=O)O[C@H](Cc2ccccc2)C(=O)N1C [UBO-QIC] (Ac-[X1][dPhLac][NMeDha]A[NMeA][X1](Leu(3R-OH,Nα-propionyl))[NMeT](Me); ester 1-C)
SP-induced NK1R endocytosis [3]: did not affect NK1R endocytosis | SP stimulation of nuclear ERK [4]: prevented SP activation of nuclear ERK | SP stimulation of cytosolic PKC [5]: prevented activation of cytosolic PKC | SP stimulation of cytosolic cAMP [1]: prevented SP generation of cytosolic cAMP

COc1ccc2c(c1)CC[C@@H]1[C@@H]2CC[C@]2(C)[C@@H](NCCCCCCN3C(=O)C=CC3=O)CC[C@@H]12 [U73122]
SP stimulation of cytosolic PKC [5]: prevented activation of cytosolic PKC

substance P [SP]
degradation by spinal cord membranes [6]: rapidly degraded

CC(C)Oc1cccc(CC(=O)N2CCC[C@@](CC[N+]34CCC(c5ccccc5)(CC3)CC4)(c3ccc(Cl)c(Cl)c3)C2)c1.[Cl-] [SR140,333]
SP-induced nuclear ERK (endosomal NK1R) 4 hours after pulse ([4]; pulse-incubated 30 min, washed, SP 4 hours later): unable to effectively inhibit persistent NK1R signaling in endosomes | CFA mechanical hyperalgesia [7]: minor

FC(F)(F)c1cc(CO[C@H]2CCCN[C@H]2c2ccccc2)cc(C(F)(F)F)c1 [L-733,060]
capsaicin-evoked mechanical allodynia [8]: antinociceptive only at 1 hour | % inhibition against 1 nM SP, Ca2+ signaling (NK1R (HEK-NK1R cells)): 40.8 ± 8.9%

COc1cc(CNC(=O)CCCC/C=C/C(C)C)ccc1O [capsaicin]
% NK1R-IR within 0.5 μm of plasma membrane [9]: 42.1 ± 5.6%

O=C1NC(=NS(=O)(=O)c2cccc3ccccc23)S/C1=C\c1ccc(Br)cc1 [PS2, Pitstop-2]
SP-induced NK1R endocytosis [3]: inhibited NK1R endocytosis | endocytosis of fluorescent Alexa Fluor 568–SP (HEK-NK1R cells): inhibited endocytosis | SP stimulation of nuclear ERK [4]: abolished | SP stimulation of cytosolic PKC [5]: abolished | SP stimulation of cytosolic cAMP [1]: abolished | SP activation of cytosolic ERK [10]: did not affect | SP activation of plasma membrane cAMP [11]: did not affect | plasma membrane PKC activity [12]: amplified plasma membrane PKC activity | capsaicin-stimulated release of SP or CGRP [13]: did not affect | capsaicin-stimulated ERK activation in spinal neurons [14]: prevented capsaicin-stimulated ERK activation | withdrawal responses of the contralateral paw [15]: did not affect | nocifensive response to intraplantar formalin [16]: blunted both the early (noninflammatory) and late (inflammatory) phases | rotarod latency (motor behavior): did not affect

O=C(O)CN(CCOCCOCCN(CC(=O)O)CC(=O)O)CC(=O)O [EGTA]
SP stimulation of cytosolic PKC [5]: prevented activation of cytosolic PKC | SP stimulation of cytosolic cAMP [1]: prevented SP generation of cytosolic cAMP

N#CC(=C(/N)Sc1ccccc1N)/C(C#N)=C(/N)Sc1ccccc1N [U0126]
reduction of number of SP-stimulated action potentials [2]: 84 ± 5% | inhibition of SP-induced firing time of lamina I neurons [2]: 67.5 ± 8.3%

O=C(N/N=C/c1cc(O)c(O)cc1O)c1cc2ccccc2cc1O [Dy4, Dyngo-4a]
SP-induced NK1R endocytosis [3]: inhibited NK1R endocytosis | endocytosis of fluorescent Alexa Fluor 568–SP (HEK-NK1R cells): inhibited endocytosis | SP stimulation of nuclear ERK [4]: abolished | SP stimulation of cytosolic PKC [5]: abolished | SP stimulation of cytosolic cAMP [1]: abolished | SP activation of cytosolic ERK [10]: did not affect | SP activation of plasma membrane cAMP [11]: did not affect | plasma membrane PKC activity [12]: amplified plasma membrane PKC activity | initial onset of SP-induced firing [2, 20]: did not affect the initial onset | sustained SP-induced firing (firing rate and firing time) [2, 20]: prevented the sustained response | SP-induced firing rate (events per 2 min, normalized to rate at 2 min) ([2]; rat spinal cord slices, SP 1 μM 2 min, endocytosis inhibitor): 342.1 ± 120.7 events per 2 min | SP-stimulated NK1R-IR endocytosis in spinal neurons [17]: inhibited NK1R endocytosis | generation of excitatory postsynaptic currents (EPSCs) (lamina I/IIo neurons): did not affect | capsaicin-stimulated release of SP or CGRP [13]: did not affect | capsaicin-stimulated ERK activation in spinal neurons [14]: prevented capsaicin-stimulated ERK activation | withdrawal responses of the contralateral paw [15]: did not affect | capsaicin-evoked mechanical allodynia in rat [18]: inhibited capsaicin-evoked mechanical allodynia | nocifensive response to intraplantar formalin [16]: blunted both the early (noninflammatory) and late (inflammatory) phases | uptake of Chol-conjugated tripartite probes [19]: inhibited uptake | rotarod latency (motor behavior): did not affect
